Rows were chosen to be rich in hits. Some 2.9% of all compounds tested hit in one or more screens of this group.
TRPC4 inh – TRPC4 (mouse) channel inhibition; Q9QUQ5; HEK293 TRPC4beta/mu-opioid, DAMGO-evoked Fluo4 calcium flux; active compounds read low; B-score at 10 µM; hit rate 0.39% among 300,000; AID 2247;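 active = B-score over 3 SD under the library average, no early fluorescence shift, positive overall ratio signal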
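Assay system: Stable TRPC4beta/mu-opioid receptor HEK293 cells | Reagent: DAMGO in two steps, submaximal then maximal | Compound dosing: Single concentration per test compound | Signal: Fluo4 Ca2+ flux fluorescence | Evaluation: Per-well B score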
TRPC4 potent – TRPC4 (mouse) allosteric potentiation; B-score at 10 µM; HEK293 TRPC4beta/mu-opioid, DAMGO EC20, Fluo-4 Ca2+ flux; active compounds read high; hit rate 0.42% among 310,000; Q9QUQ5; AID 2227;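 active = B-score of calcium response area above 5 SD of library B-scores, with initial fluorescence ratio within 5 SD of library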;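 note: B-score of integrated fluorescence ratio over time as area under calcium response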
Kir21 block – Kir2.1 (mouse) channel inhibition. P35561. HEK293-Kir2.1, FluxOR thallium flux fluorescence; active compounds read low. B-score at 10 µM. hit rate 0.85% among 310,000;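 active = fluorescence ratio B-score at or below minus 3 SD of library scores, with starting-brightness B-score within 2 SD, cut at about -4.2 in these data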;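 note: channel flux triggered by added potassium and thallium sulfate stimulus; B-score of peak minus minimum fluorescence over baseline after thallium stimulus; more negative B-score means stronger Kir2.1 block with less thallium influx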
Target sequence (P35561 whole entry, looked up): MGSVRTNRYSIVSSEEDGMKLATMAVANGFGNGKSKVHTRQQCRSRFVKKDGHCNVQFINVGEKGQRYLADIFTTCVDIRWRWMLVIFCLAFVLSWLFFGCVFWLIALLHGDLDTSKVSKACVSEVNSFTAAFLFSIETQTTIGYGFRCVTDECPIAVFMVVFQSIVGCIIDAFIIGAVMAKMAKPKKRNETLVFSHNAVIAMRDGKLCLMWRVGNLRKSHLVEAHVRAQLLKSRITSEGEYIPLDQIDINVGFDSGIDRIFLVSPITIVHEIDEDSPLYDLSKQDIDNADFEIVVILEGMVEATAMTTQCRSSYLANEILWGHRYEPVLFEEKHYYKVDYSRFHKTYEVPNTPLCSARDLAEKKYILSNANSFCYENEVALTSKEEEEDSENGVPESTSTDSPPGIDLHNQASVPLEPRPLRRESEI
TRPC4 act – activators of mouse TRPC4 channel; Q9QUQ5; HEK293 TRPC4beta/mu-opioid, Fluo4 calcium fluorescence; active compounds read high; B-score at 10 µM; hit rate 0.49% among 310,000; AID 2237;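 active = B-score above 5 SD of library B-scores, and initial fluorescence ratio not above library mean plus 5 SD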;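 note: positive B-score marks a calcium rise read as TRPC4 activation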
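Assay system: HEK293 stable line with TRPC4beta plus mu-opioid receptor; schedule: 45 min room-temperature Fluo4 loading, 110 s read; technique: kinetic Fluo4 calcium fluorescence; evaluation: integrated baseline-normalised fluorescence ratio, converted to per-well B score; controls: buffer (low) and maximal DAMGO (high)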
TRPC6 inhibitor – inhibitors of mouse TRPC6 channel | Q61143 | HEK293-TRPC6, membrane potential dye, ACh-evoked depolarization; active compounds read low | B-score at 10 µM | hit rate 1.1% among 310,000 | AID 2553;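 active = B-score under library mean minus 3 SD, initial fluorescence not abnormally high, positive integrated signal ratio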;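 note: B-score derived from integrated fluorescence ratio over the kinetic read; more negative B-score means stronger inhibition of depolarization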
TRPC6 activator – activates the mouse TRPC6 cation channel; Q61143; HEK293-TRPC6 membrane potential dye fluorescence; active compounds read high; B-score at 10 µM; hit rate 0.13% among 310,000;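 active = B-score of the integrated fluorescence ratio above library mean plus 3 SD, and starting fluorescence ratio within library mean plus 5 SD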;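 note: higher score means more depolarization so channel activation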
TRPC4 spec 2 – mouse TRPC4 off-target activity of TRPC6 inhibitors, second screen. shares compounds with TRPC6 inhibitor. HEK293 TRPC4/MOR, membrane potential dye fluorescence; channel activated by saturating DAMGO dose. inhibition, % at 10 µM. hit rate 42% among 920. AID 2776;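 active = compounds whose fluorescence signal differed from control wells by over 3 SD, either direction, in both duplicate plates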
TRPC4 spec – mouse TRPC4 off-target activity of TRPC6 inhibitors; shares compounds with TRPC6 inhibitor; HEK293 TRPC4/mu-opioid, membrane potential fluorescence; activity change, negative = inhibition, % at 10 µM; hit rate 61% among 920; AID 2777;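 active = rise or fall in signal beyond 3 SD of buffer-only wells in both replicate plates, either sign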;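 note: integrated kinetic ratio of fluorescence range over baseline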
HEK293 MPD ctr 2-1 – second counter-screen for TRPC6 inhibitors: parental HEK293 cells; signal change vs control, % at 10 µM; shares compounds with TRPC6 inhibitor; parental HEK293 membrane potential dye fluorescence; maximal acetylcholine challenge after compound addition; AID 2779; hit rate 31% among 920;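 active = membrane potential signal moving either way by over 3 SD of the maximum-effect control, in both duplicate plates, meaning non-specific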
HEK293 MPD ctr-1 – checks TRPC6 inhibitor effects in parental HEK293 cells; shares compounds with TRPC6 inhibitor; AID 2780; hit rate 60% among 920; membrane potential signal change, % at 10 µM; parental HEK293 membrane potential dye fluorescence;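 active = membrane potential signal shifting up or down by more than 3 SD of buffer-only wells, on both duplicate plates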
HEK293 MPD ctr-2 – checks TRPC6 modulator effects in parental HEK293 cells | shares compounds with TRPC6 inhibitor | hit rate 51% among 2,400 | membrane potential dye fluorescence | membrane potential signal change, % at 10 µM | AID 488924;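 active = membrane potential signal moves up or down beyond 5 SD from buffer-only wells, on both duplicate plates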
HEK293 MPD ctr 2-2 – second check of TRPC6 modulator effects in parental HEK293 cells; shares compounds with TRPC6 inhibitor; membrane potential dye fluorescence; after compound, maximal acetylcholine stimulation; inhibition, % at 10 µM; hit rate 14% among 2,400;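 active = membrane potential signal drops by more than 5 SD from the mean control signal, in both duplicate plates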;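 note: plate controls were acetylcholine ECmax control wells for no effect and buffer only wells for full effect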
TRPC4/MOR mod – selectivity of TRPC6 modulators against mouse TRPC4; shares compounds with TRPC6 inhibitor; HEK293 TRPC4/mu-opioid, membrane potential fluorescence; percent change from control (negative = decrease, positive = increase), % at 10 µM; hit rate 69% among 2,400;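 active = membrane potential signal moved up or down beyond 5 SD of buffer control wells, in both duplicate plates, actives on both sides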;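 note: plate controls were assay buffer wells for no effect and DAMGO maximal-effect wells for full effect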
TRPC4 ctr inh 2 – mouse TRPC4 off-target activity of TRPC6 modulators, second screen | shares compounds with TRPC6 inhibitor | inhibition, % at 10 µM | hit rate 55% among 2,400 | HEK293 TRPC4/mu-opioid, membrane potential dye fluorescence; stimulated with maximal-effect DAMGO;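 active = drop in membrane potential signal beyond 5 SD of the control wells in both duplicate plates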;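 note: TRPC4 counter screen for TRPC6 hits run under conditions tuned for TRPC6 not TRPC4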
TRPC6 block conf – confirmation of mouse TRPC6 inhibitors. shares compounds with TRPC6 inhibitor. HEK293-TRPC6, membrane potential dye, ACh-evoked depolarization. inhibition, % at 10 µM. hit rate 43% among 3,300. AID 488960;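 active = fluorescence ratio falls more than 5 SD below the full-stimulation control mean, in both duplicate runs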;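 note: integrated fluorescence ratio of peak minus minimum over baseline after agonist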
TRPC6 act conf – confirmation of mouse TRPC6 activators | shares compounds with TRPC6 inhibitor | hit rate 11% among 2,800 | HEK293-TRPC6 membrane potential dye fluorescence, FDSS | activation, % at 10 µM;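 active = ratio signal rise beyond 5 SD above unstimulated control wells' mean, seen in both duplicate runs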;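 note: plate controls were buffer EC0 wells for no effect and acetylcholine ECmax response for full effect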
* = called active by the depositor; i = inactive; . = not tested or not shown.

SMILES	TRPC4 inh	TRPC4 potent	Kir21 block	TRPC4 act	TRPC6 inhibitor	TRPC6 activator	HEK293 MPD ctr-2	HEK293 MPD ctr 2-2	TRPC4/MOR mod	TRPC4 ctr inh 2	TRPC6 block conf	TRPC6 act conf	others
COc1ccc(C)cc1N=Nc1ccc(O)c2ncccc12	i	i	2.46	i	-5.07*	i	-135.0%*	i	-33.5%*	73.0%*	i	i
CC(=O)Nc1ccc(OCc2nnc(-c3ccc(Cl)cc3)o2)cc1	i	i	0.15	i	-6.32*	i	i	i	i	i	i	i
C=CCc1ccccc1OCC(O)CN1CCOCC1 (centres undefined)	i	i	0.84	i	i	i	.	.	.	.	.	.
Oc1sc(C=Nc2ccc(F)cc2)c2ccccc12	i	i	0.03	i	i	i	.	.	.	.	.	.
COc1ccccc1-c1cc(C(=O)N/N=C\c2cn(C)nc2C)c2ccccc2n1	i	i	0.01	i	-5.91*	i	i	i	i	i	44.0%*	.
Cc1cc(C)nc(/N=C(\N)Nc2ccc(F)c([N+](=O)[O-])c2)n1	i	i	-1.03	i	-6.43*	i	-185.0%*	i	-25.0%*	31.5%*	i	i
CCCCn1c(=N)n(CC(O)COc2ccccc2)c2ccccc21 (centres undefined)	i	i	-3.7	i	i	i	.	.	.	.	.	.
CN1CCCC1CCNc1ccc2sc3ccccc3c(=O)c2c1 (centres undefined)	i	i	-14.9	75*	-6.27*	30.4*	794.0%*	i	148.5%*	67.0%*	i	317.5%*
O=c1[nH]c(/C=C/c2ccc([N+](=O)[O-])cc2)c([N+](=O)[O-])c(=O)[nH]1	i	i	-1.06	i	i	i	.	.	.	.	.	.
CCNC(=S)N1CCN(C(c2ccccc2)c2ccccc2)CC1	i	i	0.64	68*	-5.21*	i	i	i	65.5%*	73.5%*	i	i
COC(=O)c1ccccc1NC(=O)CN1CCC(C)CC1	i	i	-1.86	i	-5.08*	i	i	i	19.5%*	i	39.0%*	.
Cc1ccc(C)c(NC(=O)CCc2nnc3ccc(N4CCCC4)nn23)c1	i	i	0.84	i	i	i	.	.	.	.	.	.
O=C(Nc1ccc(OCC(F)(F)C(F)F)c(C(F)(F)F)c1)c1ccc(Cl)cc1	i	i	2.13	i	i	i	.	.	.	.	.	.
Cc1nc2c(C(=O)N3CCCCC3)cnn2c(C)c1Cc1ccccc1F	i	i	0.45	i	-10.9*	21.8*	147.0%*	i	28.5%*	30.0%*	114.0%*	177.5%*
Cc1cccc(NC(=O)COc2ccc(/C=C\c3[nH]c(=O)[nH]c(=O)c3[N+](=O)[O-])cc2)c1	i	i	0.21	i	i	13.6*	i	i	i	i	i	i
COc1cccc(NC(=O)c2csc3c2CCCC3)c1	i	i	-0.11	i	i	i	.	.	.	.	.	.
O=C(Cn1ncn2c(cc3ccccc32)c1=O)NCCC1=CCCCC1	i	i	1.91	i	i	i	.	.	.	.	.	.
Cc1n[nH]c(C)c1CNCc1c(C(=O)N2CCCCCCC2)nc2ccc(Cl)cn12	i	i	0.92	i	i	i	.	.	.	.	.	.
Cc1cccc(/C=N/NC(=O)c2cccc(NC(=O)c3ccccc3)c2)n1	i	i	1.99	i	i	i	.	.	.	.	.	.
CCOC(=O)N1CCC(NC(=O)CS(=O)(=O)Cc2nc(-c3ccc(OC)cc3)oc2C)CC1	i	i	-1.98	i	i	i	.	.	.	.	.	.
C=CCn1c(SCC(=O)c2cc(C)n(CC3CCCO3)c2C)nnc1-c1ccccc1 (centres undefined)	i	i	-0.26	i	i	16*	110.5%*	i	26.5%*	i	.	82.5%*
CC(=O)c1cc2c(cc1NC(=O)c1cc(C)nn1-c1ccccc1)OCO2	i	i	-0.99	i	i	i	.	.	.	.	.	.
Cc1oc(-c2ccc(Cl)cc2)nc1CN1CCC(C(=O)N2CCN(Cc3ccccc3)CC2)CC1	i	i	0.16	i	i	12.4*	226.0%*	i	40.0%*	67.5%*	i	129.0%*
CN(C)CCCn1c(SCC(=O)Nc2sc3c(c2C#N)CCCC3)nnc1-c1ccncc1	i	i	-0.06	i	i	16.3*	187.0%*	i	27.5%*	i	i	76.5%*
O=C(/C=C/c1ccc2c(c1)OCO2)Nc1cccnc1	i	i	-0.04	i	i	i	.	.	.	.	.	.
C=CCn1c(SCC(=O)Nc2sc3c(c2C#N)CCC3)nnc1C1COc2ccccc2O1 (centres undefined)	i	i	-1.03	i	i	i	.	.	.	.	.	.
CCN(CC(=O)Nc1c(F)cccc1F)C(=O)c1ccc(N2CCOCC2)c([N+](=O)[O-])c1	i	i	-1.62	i	i	i	.	.	.	.	.	.
OC(COc1ccccc1F)CN1CCC(Cc2ccccc2)CC1 (centres undefined)	i	i	-1.03	i	-5.06*	i	155.0%*	i	25.0%*	44.0%*	i	.

Bioassay records deposited in PubChem BioAssay by Johns Hopkins Ion Channel Center.
